# KCNQ1 inh = inhibitors of human KCNQ1 channel, primary screen, cell-based, thallium flux, high-throughput; Potassium voltage-gated channel subfamily KQT member 1 (Homo sapiens), P51787; CHO-K1 KCNQ1, FluxOR thallium flux fluorescence; hits give high values; B-score at 10 µM; 310,000 tested, 1.3% active; AID 2642, 2010;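 active = compounds whose thallium flux B-score, printed positive for inhibition, exceeds three library SD while starting fluorescence stays within three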;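 also: channel opened by potassium depolarization with thallium stimulus after 20 min compound exposure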
# Kir21 block = inhibitors of mouse Kir2.1 inward-rectifier potassium channel. 310,000 tested, 0.85% active. HEK293-Kir2.1, FluxOR thallium flux fluorescence; hits give low values. AID 1672, 2009. B-score at 10 µM. Inward rectifier potassium channel 2 (Mus musculus), P35561;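 active = fluorescence ratio B-score at or below minus 3 SD of library scores, with starting-brightness B-score within 2 SD, cut at about -4.2 in these data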;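 also: channel flux triggered by added potassium and thallium sulfate stimulus; B-score of peak minus minimum fluorescence over baseline after thallium stimulus; more negative B-score means stronger Kir2.1 block with less thallium influx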
# KCNK9 inh = KCNK9 potassium channel inhibitors, primary screen, HEK293 cells, thallium flux; Potassium channel subfamily K member 9 (Homo sapiens), Q9NPC2; FluxOR thallium flux fluorescence; hits give low values; B-score at 10 µM; 310,000 tested, 1.2% active; AID 488922, 2010;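 active = ratio B-score over 3 SD below the library mean, with starting fluorescence within 5 SD of its mean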;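 also: negative B-score means less thallium flux so channel inhibition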
# Target sequence (Q9NPC2 whole entry, looked up): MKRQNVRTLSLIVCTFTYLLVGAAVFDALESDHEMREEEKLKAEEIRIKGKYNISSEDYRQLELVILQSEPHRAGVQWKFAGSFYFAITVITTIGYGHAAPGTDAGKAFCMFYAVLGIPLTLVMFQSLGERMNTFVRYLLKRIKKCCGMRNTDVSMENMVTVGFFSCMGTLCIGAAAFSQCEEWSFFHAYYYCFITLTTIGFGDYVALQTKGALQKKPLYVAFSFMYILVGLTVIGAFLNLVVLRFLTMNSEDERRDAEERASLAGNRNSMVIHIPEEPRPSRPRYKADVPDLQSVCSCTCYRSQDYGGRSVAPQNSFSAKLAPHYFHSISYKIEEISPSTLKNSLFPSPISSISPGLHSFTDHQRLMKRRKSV
# KCNQ1 pot = potentiators or activators of KCNQ1 channel, primary screen, cell-based, thallium flux, high-throughput. Potassium voltage-gated channel subfamily KQT member 1 (Homo sapiens), P51787. CHO-K1 KCNQ1, thallium flux FluxOR fluorescence; hits give high values. B-score at 10 µM. 310,000 tested, 0.35% active;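 active = fluorescence ratio B-score, a plate-corrected score, at least three library SD, with initial intensity B-score within 5 SD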
#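 Doses: Single concentration per compound, DMSO matched to controls | Test system: KCNQ1-transfected CHO-K1 cells | Timing: 90 min dye loading and 20 min compound exposure, both at room temperature | Measured by: Kinetic FluxOR thallium fluorescence, 10-s 1-Hz baseline, 110-s post-stimulus read | Medium: Assay buffer with matched DMSO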
# hERG rescue = hERG rescue from dofetilide block, primary screen, cell-based, CHO-hERG, FluxOR thallium flux, dofetilide IC70. Voltage-gated inwardly rectifying potassium channel KCNH2 (Homo sapiens), Q12809. dofetilide IC70 present. activation (rescue from dofetilide block), less the hit threshold, % at 10 µM. 310,000 tested, 0.51% active;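 active = activation above the mean of controls blocked by dofetilide plus 5 SD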;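 also: thallium influx through hERG after potassium depolarization seen as dye fluorescence rise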
# KCNK3 inh = human KCNK3 channel inhibitors, primary screen, CHO cells, FluxOR thallium flux, B-score. Potassium channel subfamily K member 3 (Homo sapiens), O14649. FluxOR fluorescence; hits give low values. B-score at 10 µM. 340,000 tested, 0.84% active;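 active = B-score under library mean minus 4 SD, starting fluorescence ratio at most library mean plus 5 SD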;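 also: more negative B-score means stronger inhibition of thallium flux through KCNK3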
# The depositor's hits bear a star; i = inactive; · = no result shown. Rows were chosen to be rich in hits. Some 3.7% of all compounds tested hit in one or more screens of this group.
SMILES,KCNQ1 inh,Kir21 block,KCNK9 inh,KCNQ1 pot,hERG rescue,KCNK3 inh
Cc1ccccc1Cn1nc(C)c(NC(=O)c2ccccc2)c1C,i,0.62,i,i,7.6*,i
O=C(Nc1cc(C(F)(F)F)ccc1-n1cnc2ccccc21)c1ccccc1,i,0,i,i,-5,i
O=C(c1cccc(C(F)(F)F)c1)C1CCCN(Cc2cccn2-c2ccccn2)C1 (centres undefined),8*,-0.39,i,i,-19,i
C=CCC1(/C=N/O)CCOC(C)(C)C1 (centres undefined),i,0.9,i,i,-6,i
O=C(Nc1nc(-c2ccncc2)cs1)c1ccco1,i,-0.42,i,i,-8,i
CC(C)NC(=O)NC(=O)COC(=O)c1c2c(nc3ccccc13)CCC2,i,-1.7,i,i,-16,i
CC1CCc2cc(F)ccc2N1S(=O)(=O)c1ccc(F)cc1 (centres undefined),i,-4.3*,i,i,3,i
CCOc1ccc2[nH]c(=O)c(CN(CCc3ccccc3)C(=O)N3CCOCC3)cc2c1,i,-0.41,i,i,-5,i
Oc1ccc2ccccc2c1C=Nc1ccccc1-c1nc2ccccc2[nH]1,9*,0.78,i,i,-9,i
CCOC(=O)c1cc(=O)n2nc(-c3ccc(C)cc3)nc2s1,7*,0.94,i,i,-9,i
Clc1cccc2c1Sc1ccccc1CC2N1CCNCC1 (centres undefined),i,-9.7*,i,i,-22,i
CC[n+]1c(C=C2C=C(C)OC(C)=C2)sc2ccccc21,10*,-3.3,i,i,-31,i
O=C(O)Cn1c(-c2ccccn2)nc2ccccc21,i,0.7,i,i,-5,i
COc1cc(OC)cc(C(C)=O)c1,i,1.2,i,i,5.7*,i
COc1ccc(CCN=C(C)C2=C(O)C(c3ccccc3)OC2=O)cc1OC (centres undefined),i,0.32,i,i,-4,i
CCN(CC)CCN(CC(=O)N(C1CCCCC1)C1CCCCC1)C(=O)c1ccco1,i,-4.4*,i,i,-10,i
O=C(O)CC1(CC(=O)Nc2cc(C(F)(F)F)cc(C(F)(F)F)c2)CCCCC1,7*,-1.3,i,i,-8,i
COc1ccccc1CN=C1Nc2ccccc2CS1,i,-13*,i,i,-10,i
CCOc1ccccc1NC(=O)c1ccccc1NC(=O)c1ccco1,i,1.4,i,i,-10,i
O=C(CC(SCc1ccco1)c1ccc(O)cc1)c1cccs1 (centres undefined),i,-4.8*,i,i,-14,i
CCN(C(=O)COC(=O)C(Cc1ccccc1)N1C(=O)c2ccccc2C1=O)C1CCS(=O)(=O)C1 (centres undefined),i,-0.07,i,8*,-8,i
COC(=O)c1sccc1NC(=O)c1cc2c(s1)CCCC2,i,0.11,-6.7*,i,-9,i
CC(=O)N1c2ccc(N=Cc3cc(Br)cc(Br)c3O)cc2CC1C (centres undefined),i,0.26,i,8*,3,·
Cc1ccc2nc(SCCCCOc3ccccc3)[nH]c2c1,i,-0.15,i,i,-2,-9.9*
Clc1ccc(OCCCNCc2ccccc2)c2ccccc12,i,-13*,i,i,-23,i
SMILES,KCNQ1 inh,Kir21 block,KCNK9 inh,KCNQ1 pot,hERG rescue,KCNK3 inh
Cc1ccc(S(=O)(=O)n2c(CN3CCCC(C)C3)nc3ccccc32)cc1 (centres undefined),i,0.41,-7.5*,i,-1,i
COc1cc(CNCc2ccco2)ccc1OCc1ccccc1,i,0.02,i,i,-10,i
COC(=O)c1ccc(C(=O)OC)c(NC(=O)CCC(=O)O)c1,i,0.63,i,i,-10,i
COc1ccc(CNCCC(c2ccc(F)cc2)c2ccc(OC(C)C)cc2)cc1OC (centres undefined),i,-9*,i,i,-17,i
CC(OC(=O)CCN1C(=O)C2CC=CCC2C1=O)C(=O)Nc1cccc(Cl)c1 (centres undefined),i,0.18,i,i,-14,i
CCC(C(=O)NCc1ccco1)N(C(=O)CNS(=O)(=O)c1ccc(F)cc1)c1ccccc1F (centres undefined),i,-1,i,i,-6,i
Cc1ccc(C(=O)C2C(c3ccc(-c4ccccc4[N+](=O)[O-])o3)NC(=O)NC2(O)C(F)(F)F)cc1 (centres undefined),i,0.01,-10*,i,-10,i
CC(=O)N(\C=C/C=C/C=C1\Sc2ccccc2C1=O)c1ccccc1,7*,0,i,i,-13,i
C=CCN(c1ccc(C(=O)NCCCn2ccnc2)cc1)S(C)(=O)=O,i,-1.4,i,i,-5,i
Cc1ccc([N+](=O)[O-])cc1NC(=O)C1CCCC1,i,0.04,i,i,5.0*,i
CCN(CC)S(=O)(=O)c1cccc(C(=O)/C=C2/N(C)c3ccccc3C2(C)C)c1,i,-0.02,-7.7*,i,-15,i
CCOC(=O)c1[nH]c(=O)[nH]c1CNc1ccccc1C#N,i,-0.05,i,i,-6,i
Cc1c(OC(C)C(=O)NCc2ccccn2)ccc2c3c(c(=O)oc12)CCCC3 (centres undefined),i,-2,i,i,-13,i
COc1ccc(S(=O)(=O)N2CCCCC2C)cc1 (centres undefined),i,0.36,i,i,-9,i
Cc1ccc(S(=O)(=O)/C(C#N)=C/c2c(N3CCN(Cc4ccccc4)CC3)nc3ccccn3c2=O)cc1,i,-2.5,i,i,-16,-11*
CC(=O)c1ccc(NC(=O)C(C)N(C)CC(=O)Nc2ccc(N3CCOCC3)cc2)cc1 (centres undefined),i,1.2,i,i,4.6*,i
CCOCCCN(C(=O)c1ccco1)C(C(=O)NC1CCCC1)c1ccc(OC)cc1 (centres undefined),i,-1.6,i,i,-10,i
Cc1nc(SCC(=O)c2c(N)n(C3CC3)c(=O)[nH]c2=O)[nH]c(=O)c1CCO,·,·,·,·,·,i
Cc1ccc(-c2nnc(Sc3nc4ccccc4o3)c3ccccc23)cc1,i,1.9,i,i,-9,i
COc1cccc([C@@H]2Oc3ccc(OC)cc3C(=O)[C@H]2OC(=O)NCc2ccc3c(c2)OCO3)c1,i,0.53,i,i,4.6*,·
